This is an account of results in ChEMBL document CHEMBL1123006, “Synthesis and cytotoxic activity of hydroxylated derivatives of olivacine in relation with their biotransformation” (1985).

The test system of experiment [1] is L1210. The experiment can be described thus: Antitumor efficiency against L1210 leukemia cells expressed as % increase in life span (ILS) 24 hrs after ip grafting (10e5 cells). Format: functional, Mus musculus. In a few lines: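 DBA/2 mice given 10^5 L1210 cells intraperitoneally, then a single ip drug dose 24 h later. ILS = (median survival of treated − median survival of controls) / median survival of controls × 100.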

For experiment [2], the species on record is Rattus norvegicus. Nature of the experiment: Phenobarbital induced rat hepatic microsomal hydroxylation in vitro. The class given is functional. The conditions noted are these: Liver. In a few lines: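 Liver microsomes from male Sprague–Dawley rats given phenobarbital 80 mg/kg/day ip in 0.9% NaCl for 3 days, killed 2 days after last dose. Microsomes 0.5 mg protein/mL in Tris-HCl 0.02 M pH 7.4 with 1.15% KCl; olivacine acetate at five levels, 5–50 µM; NADPH 1 mg/mL; 37 °C, 5 min. Butanol extract, HPLC; Km/Vmax by Lineweaver-Burk; two rats.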

For experiment [3], the species on record is Rattus norvegicus. Nature of the experiment: Benzo[a]pyrene induced rat hepatic microsomal hydroxylation in vitro. Format: functional. The note with it: Liver. In a few lines: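 Liver microsomes from male Sprague–Dawley rats given benzo[a]pyrene 20 mg/kg/day ip in sunflower oil for 2 days, killed 2 days after last dose. Microsomes 0.5 mg protein/mL in Tris-HCl 0.02 M pH 7.4 with 1.15% KCl; olivacine acetate at five levels, 5–50 µM; NADPH 1 mg/mL; 37 °C, 5 min. Butanol extract, HPLC; Km/Vmax by Lineweaver-Burk; two rats.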

The test system of experiment [4] is L1210. The experiment can be described thus: Antitumor activity against L1210 leukemia cells expressed as dose concentration that reduces number of cells by 50% after 48 hrs exposure to drug. The class given is functional. The conditions noted are these: Mus musculus, L1210, 48 h; read-out: ID50 (the source's name). In a few lines:
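L1210 leukemia cells grown in vitro with drug for 48 h; cell number counted against untreated control; ID50 taken as the concentration cutting cell number by 50%.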

For experiment [5], the system named is Mus musculus. The experiment can be described thus: Highest nonlethal dose against mice administered through intraperitoneal route. The class given is functional.
Experiment [6] is filed under the species Rattus norvegicus. The experiment can be described thus: Non induced rat hepatic microsomal hydroxylation in vitro. Format: functional. The conditions noted are these: Liver. In a few lines: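 Liver microsomes from male Sprague–Dawley rats given only vehicle ip (sunflower oil or 0.9% NaCl). Microsomes 0.5 mg protein/mL in Tris-HCl 0.02 M pH 7.4 with 1.15% KCl; olivacine acetate at five levels, 5–50 µM; NADPH 1 mg/mL; 37 °C, 5 min. Butanol extract, HPLC; Km/Vmax by Lineweaver-Burk; two rats.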

Experiment [7] has as its system Mus musculus. The experiment can be described thus: Cytotoxicity against L1210 leukemia cells administered through intraperitoneal route in mice. The class given is functional.

By ILS is commonly meant the gain in survival time of treated over control animals, in per cent. Usually Km stands for the concentration of substrate that gives half-maximal velocity. For orientation: Vmax means the top rate of the reaction or transport when substrate is in excess.

Take `Cc1nccc2c(C)c3[nH]c4ccc(O)cc4c3cc12`: the increase in lifespan (ILS) in the experiment with L1210 [1] is reported as 39%. For the same molecule, the results for the Km in the experiment listed under Rattus norvegicus [2], in the experiment listed under Rattus norvegicus [3] and in the experiment listed under Rattus norvegicus [6] were 40 µM, 22.2 µM and 25 µM, respectively. Also, the Vmax in the experiment filed under Rattus norvegicus [2] was determined as 1.28 nM/min; in the experiment listed under Rattus norvegicus [3], 7.14 nM/min; in the experiment filed under Rattus norvegicus [6] it was 0.58 nM/min. Moreover, the IC50 with L1210 [4] worked out at 60 nM. The molecule also yielded an LD0 in the experiment on Mus musculus [5] of 50 mg/kg.
Take `Cc1nccc2c(C)c3[nH]c4ccccc4c3cc12`: the increase in life span (ILS) in the experiment with L1210 [1] came out at 35%. Further, the IC50 with L1210 [4] was 2030 nM. Besides, in the experiment on Mus musculus [7], the LD0 is 250 mg/kg.
For `Cc1c2ccncc2c(C)c2c1[nH]c1ccccc12` [ELLIPTECINE], the IC50 with L1210 [4] stood at 990 nM. The molecule further came in with an LD0 in the experiment on Mus musculus [7] of 50 mg/kg.
On to `Cc1nccc2c(C)c3[nH]c4c(O)cccc4c3cc12`, for which the Km came out at 41.4 µM in the experiment listed under Rattus norvegicus [2], 29 µM in the experiment listed under Rattus norvegicus [3] and 29.4 µM in the experiment filed under Rattus norvegicus [6]. In the experiment on L1210 [4], the IC50 stood at 12800 nM.
